Series [1] is described as follows: Plasma pharmacokinetics at steady state. Type of series: in vivo, human. Particulars: for Cmax: human, plasma, oral, Mean Cmax, steady state. In a few lines:
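Patients with relapsed/refractory AML or secondary AML received venetoclax daily on days 1–28 (3–5-day ramp-up to 400, 600 or 800 mg) plus idasanutlin 150, 200 or 400 mg daily or 300 mg twice daily on days 1–5 of 28-day cycles. Noncompartmental analysis of venetoclax plasma concentration–time data; summary statistics of steady-state Cmax and trough. Data from 49 patients across 5 cohorts.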

For series [2], the system named is Macrophage inhibitory cytokine-1 (MIC-1). Briefly: Serum MIC-1 ELISA. Type of series: in vivo, human. The following applies: day 5; idasa 150 to 400 mg daily for 5 days. In a few lines:
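Serum from patients with relapsed/refractory or secondary AML on venetoclax plus idasanutlin. Idasanutlin was given daily or twice daily on days 1–5 of 28-day cycles. MIC-1 was quantified by a human GDF-15 immunoassay kit (ELISA).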

The subject of the next series is MIC-1. Particulars: day 5 of treatment, 100 mg daily for 5 days, PV; cited from earlier work.
The next series has as its system AML. Particulars: idasa monotherapy, cited from earlier work.
For series [3], the system named is R/R AML and newly diagnosed patients with AML unfit for intensive chemotherapy. Particulars: ven monotherapy; cited from earlier work.
Where [4] appears, read: Cohort B1.2.1, n = 5, ven 600 mg, idasa 150 mg.

What is called Cmax is the maximum level reached in the sampled fluid or tissue. `COc1cc(C(=O)O)ccc1NC(=O)[C@@H]1N[C@@H](CC(C)(C)C)[C@](C#N)(c2ccc(Cl)cc2F)[C@H]1c1cccc(Cl)c1F` [idasa, idasanutlin] gave a Cmax in series [1] (400 mg, Cohort B4, n = 8, ven 400 mg, idasa 400 mg) of 7110 ng/mL. In series [1] (setting [4]), this molecule came in with a Cmax of 3220 ng/mL. Also, the MIC-1 increases in series [2] is given as 10- to 20 fold. Also, the “Plasma MIC-1 levels increase” value with MIC-1 was 4.8 fold. The All-grade diarrhea rate in the series with AML (400-800 mg twice daily microprecipitated bulk powder) was 91.3%. Besides, in the series with AML, the All-grade nausea rate is listed as 73.9%, the All-grade vomiting rate is 39.1%, the “CR/CRi/MLFS rate (antileukemic response)” value is 21% and the “Rate of grade ≥3 diarrhea” value was 23.9%. For the same molecule, the “Rate of grade ≥3 nausea” value in the series with AML was 0%.
In the case of `CC1(C)CCC(CN2CCN(c3ccc(C(=O)NS(=O)(=O)c4ccc(NCC5CCOCC5)c([N+](=O)[O-])c4)c(Oc4cnc5[nH]ccc5c4)c3)CC2)=C(c2ccc(Cl)cc2)C1` [ven, Venetoclax], the concentration in series [1] (setting [4]) peaked (Cmax) at 1450 ng/mL. The “Impact of the coadministration of idasa on ven pharmacokinetics” value in series [1] (in vivo) is “no significant impact”. Further, in series [1] (vs historical ven monotherapy), the “Pharmacokinetics of ven in this combination” value is given as “comparable to ven monotherapy”. Moreover, in series [3], the All-grade diarrhea rate is listed as 56%, the All-grade nausea rate was 59%, the All-grade vomiting rate is listed as 41% and the “CR/CRi rate (CRc)” value is on record as 19%. Besides, in series [3], the “Rate of grade ≥3 diarrhea” value is reported as 6% and the “Rate of grade ≥3 nausea” value is listed as 6%.

These data come from publication PMC10651777 (Blood, 2022).
